ChEMBL document CHEMBL1125042, “Hypolipidemic activity of rifamycin derivatives” (J Med Chem, 1990)
In brackets after ≈: the same amount, converted by molar mass.

Key:
[1] = tested on: Rattus norvegicus; experiment: Hypolipidemic activity was determined in male rats, cholesterol was determined in high-density lipoproteins at 30 mg/kg; assay type: functional, organism-based; set-up: dose 30 mg/kg
Procedure, shortened: (§1)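 Groups of eight male Wistar rats (200–230 g) dosed orally in PEG 400, either daily for 7 days (killed 24 h after the last dose) or for 4 days with a second dose on day 4 (killed 16 h later). Fasted 16 h. Paired sera pooled, lipoproteins separated by ultracentrifugation (1.006 and 1.040 g/cm³), HDL taken as the infranatant. Cholesterol measured enzymatically; % vs vehicle, mean ± SEM of four pools.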

[2] = species on record: Rattus norvegicus; conditions: 30 mg/kg
[3] = tested on: Rattus norvegicus; experiment: Hypolipidemic activity was determined in male rats, cholesterol was determined in high-density lipoproteins at 100 mg/kg; assay type: functional, organism-based; set-up: dose 100 mg/kg; procedure, shortened: as §1
[4] = tested on: Rattus norvegicus; experiment: Hypolipidemic activity was determined in male rats, and serum cholesterol level was determined at 100 mg/kg
[5] = tested on: Rattus norvegicus; experiment: Hypolipidemic activity was determined in male rats, and low-density lipoprotein level was determined at 30 mg/kg
[6] = tested on: Rattus norvegicus; experiment: Hypolipidemic activity was determined in male rats, cholesterol was determined in low-density lipoproteins at 100 mg/kg; assay type: functional, organism-based; set-up: dose 100 mg/kg; procedure, shortened: as §1
[7] = tested on: Staphylococcus aureus; experiment: Antibacterial activity against Staphylococcus aureus 10B; assay type: functional
Procedure, shortened: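 Agar dilution on DST agar with 2-fold drug dilutions. Inoculum of 10⁴ viable S. aureus 10B was taken from liquid-nitrogen stock, thawed 30 min and not subcultured. It was applied by multipoint replicator and incubated overnight at 37 °C. MIC is the lowest concentration inhibiting growth relative to control cultures.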

[8] = tested on: Rattus norvegicus; experiment: Hypolipidemic activity was determined in male rats, and low-density lipoprotein level was determined at 100 mg/kg; assay type: functional
Procedure, shortened: (§2)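 Male Wistar rats (200–230 g), eight per group, were dosed orally in PEG 400 at 8 a.m. for 4 days, plus a second dose at 4 p.m. on day 4. Rats were fasted 16 h and killed 16 h after the last dose. Sera from pairs of rats were pooled. LDL (up to 1.040 g/cm³) was separated by ultracentrifugation and the HDL infranatant taken. Cholesterol was measured enzymatically. Results are % versus vehicle control, mean ± SEM of four pools, Student's t test.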

[9] = tested on: Rattus norvegicus; experiment: Hypolipidemic activity was determined in male rats, and high-density lipoprotein level was determined at 100 mg/kg; assay type: functional; procedure, shortened: as §2
[10] = tested on: Rattus norvegicus; experiment: Compound was tested for hypolipidemic activity in male rats, cholesterol was determined in serum at 100 mg/kg; assay type: functional; procedure, shortened: as §2
[11] = species on record: Rattus norvegicus; experiment: Hypolipidemic activity was determined in male rats, and high-density lipoprotein level was determined; assay type: functional; procedure, shortened: as §2
[12] = species on record: Rattus norvegicus; experiment: Compound was tested for hypolipidemic activity in male rats, cholesterol was determined in serum.; assay type: functional; procedure, shortened: as §2
[13] = species on record: Rattus norvegicus; experiment: Hypolipidemic activity was determined in male rats, and low-density lipoprotein level was determined; assay type: functional; procedure, shortened: as §2
[14] = tested on: Rattus norvegicus; experiment: Compound was tested for hypolipidemic activity in male rats, cholesterol level was determined in serum at 30 mg/kg; assay type: functional, organism-based; set-up: dose 30 mg/kg; procedure, shortened: as §2

MIC [7] [µg/mL]	SMILES	Serum HDL-cholesterol [1] [%]	Serum cholesterol [2] [%]	Serum HDL-cholesterol [3] [%]	Serum cholesterol [4] [%]	Serum LDL-cholesterol [5] [%]	Serum LDL-cholesterol [6] [%]	Activity [8] [%]	Activity [9] [%]	Activity [10] [%]	Activity [11] [%]	Activity [12] [%]	Activity [13] [%]	Serum cholesterol [14] [%]
	O=C(O)c1cccnc1	-1	-6	-13	-10	-32	-52							
0.003 (≈ 0.00365 µM)	CO[C@H]1/C=C/O[C@@]2(C)Oc3c(C)c(O)c4c(O)c(c(/C=N/N5CCN(C)CC5)c(O)c4c3C2=O)NC(=O)/C(C)=C\C=C\[C@H](C)[C@H](O)[C@@H](C)[C@@H](O)[C@@H](C)[C@H](OC(C)=O)[C@@H]1C [RIFAMPIN]							-31	-27	-30				
1 (≈ 1.08 µM)	COc1c(C)c2c3c4c1C(=O)C(=C(N1CCN(Cc5c(C)cc(C)cc5C)CC1)C4=O)NC(=O)/C(C)=C\C=C\C(C)C(O)C(C)C(O)C(C)C(OC(C)=O)C(C)C(OC)/C=C/OC(C)(O2)C3=O (stereo not given)										-6	-4	1	
	CCOC(=O)C(C)(C)Oc1ccc(Cl)cc1	-13		-34	-30	-8	14							-15
